In ChEMBL document CHEMBL4689842, “EUbOPEN Chemogenomics Library wave 1” (2021):

Columns and labels:
Assay type in all cases: toxicity, cell-based
[1] = system: HEK-293T; experiment: Incucyte cell viability with HEK293T; details: human, 10 µM, compound concentration 10 uM; further: filed as whole numbers so only -1 and 0 and 1 occur
[2] = system: U2OS; experiment: Incucyte cell viability with U2OS; details: human, 10 µM, compound concentration 10 uM; further: filed as whole numbers so only -1 and 0 and 1 occur
[3] = system: Fibroblast; experiment: Multiplex assay against human fibroblast
Summary of the method: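 Compound was added to live cells that had been stained at seeding with Hoechst33342, BioTracker Green Microtubule Cytoskeleton Dye, MitoTracker Red and Annexin V Alexa Fluor 680, and imaging followed on a CQ1 microscope at 37°C and 5% CO2. CellPathfinder machine-learning gating divided cells into Hoechst high-intensity objects or normal cells, normal cells into healthy, pyknosed or fragmented nuclei, and pyknosed cells into mitotic or apoptotic. Tubulin, mitochondrial-mass and membrane-permeability phenotypes are per cents of healthy-nucleus cells.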

[4] = 6 h, replicate number 1, timepoint 6 hours
[5] = 12 h, replicate number 1, timepoint 12 hours
[6] = 18 h, replicate number 1, timepoint 18 hours
[7] = 24 h, replicate number 1, timepoint 24 hours
[8] = 12 h, 1 µM, compound concentration 1 uM, replicate 1
[9] = 12 h, 1 µM, compound concentration 1 uM, replicate 2
[10] = 12 h, 10 µM, compound concentration 10 uM, replicate 1
[11] = 12 h, 10 µM, compound concentration 10 uM, replicate 2
[12] = 24 h, 1 µM, compound concentration 1 uM, replicate 1
[13] = 24 h, 1 µM, compound concentration 1 uM, replicate 2
[14] = 24 h, 10 µM, compound concentration 10 uM, replicate 1
[15] = 24 h, 10 µM, compound concentration 10 uM, replicate 2
[16] = 48 h, 1 µM, compound concentration 1 uM, replicate 1
[17] = 48 h, 1 µM, compound concentration 1 uM, replicate 2
[18] = 48 h, 10 µM, compound concentration 10 uM, replicate 1
[19] = 48 h, 10 µM, compound concentration 10 uM, replicate 2

## Nc1ccc(C(=O)Nc2cccc(-c3nc(N4CCOCC4)c4oc5ncccc5c4n3)c2)cn1
[1]; 0 h, replicate number 2, timepoint 0 hours
  Growth Rate: 0
[1]; [4]
  Growth Rate: 0
[1]; [5]
  Growth Rate: 0
[1]; [6]
  Growth Rate: 0
[1]; [7]
  Growth Rate: 0
[2]; 0 h, replicate number 1, timepoint 0 hours
  Growth Rate: 0
[2]; [4]
  Growth Rate: 1
[2]; [5]
  Growth Rate: 0
[2]; [6]
  Growth Rate: 0
[2]; 18 h, replicate number 2, timepoint 18 hours
  Growth Rate: 1
[2]; [7]
  Growth Rate: 0
[3]; [8]
  Population Apoptotic (%): 63%
  Population Fragmented Nuclei (%): 24%
  Population Healthy Nuclei (%): 43%
  Population Hoechst High Intensity Objects (%): 14%
  Population Mitochondria Different-Phenotype (%): 4%
  Population Mitotic Cells (%): 36%
  Population Normal (%): 85%
  Population Pyknosed Nuclei (%): 31%
  Population Tubulin-Different-Phenotype (%): 60%
  Total Cell Count: 134
[3]; [9]
  Population Apoptotic (%): 9%
  Population Fragmented Nuclei (%): 20%
  Population Healthy Nuclei (%): 61%
  Population Hoechst High Intensity Objects (%): 10%
  Population Mitochondria Different-Phenotype (%): 21%
  Population Mitotic Cells (%): 90%
  Population Normal (%): 89%
  Population Pyknosed Nuclei (%): 17%
  Population Tubulin-Different-Phenotype (%): 28%
  Total Cell Count: 55
[3]; [10]
  Population Apoptotic (%): 54%
  Population Fragmented Nuclei (%): 57%
  Population Healthy Nuclei (%): 28%
  Population Hoechst High Intensity Objects (%): 41%
  Population Mitochondria Different-Phenotype (%): 9%
  Population Mitotic Cells (%): 45%
  Population Normal (%): 58%
  Population Pyknosed Nuclei (%): 13%
  Population Tubulin-Different-Phenotype (%): 80%
  Total Cell Count: 554
[3]; [11]
  Population Apoptotic (%): 51%
  Population Fragmented Nuclei (%): 62%
  Population Healthy Nuclei (%): 15%
  Population Hoechst High Intensity Objects (%): 19%
  Population Mitochondria Different-Phenotype (%): 76%
  Population Mitotic Cells (%): 48%
  Population Normal (%): 80%
  Population Pyknosed Nuclei (%): 22%
  Population Tubulin-Different-Phenotype (%): 90%
  Total Cell Count: 69
[3]; [12]
  Population Apoptotic (%): 38%
  Population Fragmented Nuclei (%): 38%
  Population Healthy Nuclei (%): 39%
  Population Hoechst High Intensity Objects (%): 16%
  Population Mitochondria Different-Phenotype (%): 3%
  Population Mitotic Cells (%): 61%
  Population Normal (%): 83%
  Population Pyknosed Nuclei (%): 21%
  Population Tubulin-Different-Phenotype (%): 64%
  Total Cell Count: 169
[3]; [13]
  Population Apoptotic (%): 21%
  Population Fragmented Nuclei (%): 28%
  Population Healthy Nuclei (%): 52%
  Population Hoechst High Intensity Objects (%): 5%
  Population Mitochondria Different-Phenotype (%): 42%
  Population Mitotic Cells (%): 78%
  Population Normal (%): 95%
  Population Pyknosed Nuclei (%): 18%
  Population Tubulin-Different-Phenotype (%): 27%
  Total Cell Count: 57
[3]; [14]
  Population Apoptotic (%): 68%
  Population Fragmented Nuclei (%): 53%
  Population Healthy Nuclei (%): 32%
  Population Hoechst High Intensity Objects (%): 46%
  Population Mitochondria Different-Phenotype (%): 30%
  Population Mitotic Cells (%): 31%
  Population Normal (%): 53%
  Population Pyknosed Nuclei (%): 13%
  Population Tubulin-Different-Phenotype (%): 76%
  Total Cell Count: 514
[3]; [15]
  Population Apoptotic (%): 84%
  Population Fragmented Nuclei (%): 60%
  Population Healthy Nuclei (%): 5%
  Population Hoechst High Intensity Objects (%): 19%
  Population Mitochondria Different-Phenotype (%): 100%
  Population Mitotic Cells (%): 15%
  Population Normal (%): 80%
  Population Pyknosed Nuclei (%): 34%
  Population Tubulin-Different-Phenotype (%): 100%
  Total Cell Count: 80
[3]; [16]
  Population Apoptotic (%): 66%
  Population Fragmented Nuclei (%): 47%
  Population Healthy Nuclei (%): 45%
  Population Hoechst High Intensity Objects (%): 17%
  Population Mitochondria Different-Phenotype (%): 0%
  Population Mitotic Cells (%): 33%
  Population Normal (%): 82%
  Population Pyknosed Nuclei (%): 7%
  Population Tubulin-Different-Phenotype (%): 60%
  Total Cell Count: 190
[3]; [17]
  Population Apoptotic (%): 0%
  Population Fragmented Nuclei (%): 58%
  Population Healthy Nuclei (%): 41%
  Population Hoechst High Intensity Objects (%): 25%
  Population Mitochondria Different-Phenotype (%): 3%
  Population Mitotic Cells (%): 0%
  Population Normal (%): 74%
  Population Pyknosed Nuclei (%): 0%
  Population Tubulin-Different-Phenotype (%): 76%
  Total Cell Count: 205
[3]; [18]
  Population Apoptotic (%): 51%
  Population Fragmented Nuclei (%): 51%
  Population Healthy Nuclei (%): 25%
  Population Hoechst High Intensity Objects (%): 49%
  Population Mitochondria Different-Phenotype (%): 46%
  Population Mitotic Cells (%): 48%
  Population Normal (%): 50%
  Population Pyknosed Nuclei (%): 23%
  Population Tubulin-Different-Phenotype (%): 78%
  Total Cell Count: 516
[3]; [19]
  Population Apoptotic (%): 100%
  Population Fragmented Nuclei (%): 82%
  Population Healthy Nuclei (%): 14%
  Population Hoechst High Intensity Objects (%): 67%
  Population Mitotic Cells (%): 0%
  Population Normal (%): 32%
  Population Pyknosed Nuclei (%): 2%
  Population Tubulin-Different-Phenotype (%): 73%
  Total Cell Count: 323
